Experimental data reported in publication PMC9245008 (ACS chemical biology, 2022).

Experiments:
IRAK4 = target: T1, IRAK4 (Homo sapiens, UniProt Q9NWZ3); test: Potency of takinib analogues against IRAK4; format: biochemical
T1 sequence (Q9NWZ3 1-460): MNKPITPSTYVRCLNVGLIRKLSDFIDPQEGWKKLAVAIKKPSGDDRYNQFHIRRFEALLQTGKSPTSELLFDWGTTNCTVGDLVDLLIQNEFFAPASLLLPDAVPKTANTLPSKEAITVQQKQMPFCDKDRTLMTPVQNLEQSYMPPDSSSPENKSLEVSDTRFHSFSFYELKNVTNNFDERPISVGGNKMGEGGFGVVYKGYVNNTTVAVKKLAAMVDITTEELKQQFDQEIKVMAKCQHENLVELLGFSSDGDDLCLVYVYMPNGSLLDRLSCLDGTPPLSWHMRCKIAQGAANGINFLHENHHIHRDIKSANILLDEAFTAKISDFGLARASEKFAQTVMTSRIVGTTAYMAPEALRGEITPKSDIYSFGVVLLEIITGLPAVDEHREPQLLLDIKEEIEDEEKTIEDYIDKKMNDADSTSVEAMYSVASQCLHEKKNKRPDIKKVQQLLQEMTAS

NUAK1 = target: T2, NUAK1 (Homo sapiens, UniProt O60285); test: MRC Dundee kinase panel screen at 10 μM; format: biochemical
T2 sequence (O60285 1-661): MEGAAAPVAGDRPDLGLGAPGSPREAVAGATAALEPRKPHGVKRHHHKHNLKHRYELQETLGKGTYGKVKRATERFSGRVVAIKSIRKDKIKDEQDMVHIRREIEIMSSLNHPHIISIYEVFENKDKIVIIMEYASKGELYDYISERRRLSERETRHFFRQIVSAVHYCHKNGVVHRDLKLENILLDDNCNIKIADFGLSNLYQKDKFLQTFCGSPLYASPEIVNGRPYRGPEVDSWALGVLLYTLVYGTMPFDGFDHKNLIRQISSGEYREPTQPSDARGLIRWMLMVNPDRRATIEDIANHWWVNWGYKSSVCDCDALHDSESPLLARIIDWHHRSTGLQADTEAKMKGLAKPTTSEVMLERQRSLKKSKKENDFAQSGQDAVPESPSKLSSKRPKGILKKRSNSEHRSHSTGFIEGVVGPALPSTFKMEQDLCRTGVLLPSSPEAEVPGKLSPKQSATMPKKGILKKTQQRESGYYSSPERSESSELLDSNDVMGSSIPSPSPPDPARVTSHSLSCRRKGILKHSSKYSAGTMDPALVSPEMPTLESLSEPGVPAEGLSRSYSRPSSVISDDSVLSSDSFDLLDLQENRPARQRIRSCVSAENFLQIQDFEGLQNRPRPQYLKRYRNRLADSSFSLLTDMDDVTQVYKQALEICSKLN

ULK2 = target: T3, ULK2 (Homo sapiens, UniProt Q8IYT8); test: MRC Dundee kinase panel screen at 10 μM; format: biochemical
T3 sequence (Q8IYT8 1-1036): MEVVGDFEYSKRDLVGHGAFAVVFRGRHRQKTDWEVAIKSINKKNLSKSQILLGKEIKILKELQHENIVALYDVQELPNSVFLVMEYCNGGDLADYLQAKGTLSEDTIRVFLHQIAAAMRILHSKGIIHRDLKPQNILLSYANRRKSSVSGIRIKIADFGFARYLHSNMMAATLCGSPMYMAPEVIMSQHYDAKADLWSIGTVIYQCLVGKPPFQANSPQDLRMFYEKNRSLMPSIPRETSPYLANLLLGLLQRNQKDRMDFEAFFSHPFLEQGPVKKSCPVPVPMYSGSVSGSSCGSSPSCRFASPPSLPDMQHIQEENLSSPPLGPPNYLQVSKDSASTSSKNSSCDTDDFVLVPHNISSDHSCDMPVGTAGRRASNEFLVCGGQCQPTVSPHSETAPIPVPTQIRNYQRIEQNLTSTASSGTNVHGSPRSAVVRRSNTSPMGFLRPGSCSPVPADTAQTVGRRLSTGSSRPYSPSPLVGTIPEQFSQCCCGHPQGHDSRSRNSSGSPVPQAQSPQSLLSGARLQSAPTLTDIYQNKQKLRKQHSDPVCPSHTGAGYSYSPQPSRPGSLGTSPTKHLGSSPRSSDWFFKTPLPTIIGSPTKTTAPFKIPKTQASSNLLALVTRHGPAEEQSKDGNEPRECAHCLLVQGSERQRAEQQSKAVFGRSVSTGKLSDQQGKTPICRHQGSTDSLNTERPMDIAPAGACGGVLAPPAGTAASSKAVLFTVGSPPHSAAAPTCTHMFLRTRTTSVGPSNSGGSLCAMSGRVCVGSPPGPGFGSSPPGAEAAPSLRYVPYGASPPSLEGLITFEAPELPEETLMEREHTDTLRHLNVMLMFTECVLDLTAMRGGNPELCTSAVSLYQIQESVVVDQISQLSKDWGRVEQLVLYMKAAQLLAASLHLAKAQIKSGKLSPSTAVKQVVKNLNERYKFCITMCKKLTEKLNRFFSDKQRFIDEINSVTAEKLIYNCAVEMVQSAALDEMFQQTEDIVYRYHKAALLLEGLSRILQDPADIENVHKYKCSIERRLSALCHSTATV

[1] = test system: TNF expression in THP-1 cells; test: Cytokine dose–response curves in THP-1 cells; format: cell-based, human; settings: read-out: IC50 TNF expression; LPS-stimulated THP-1, 24 h
Outline: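 THP-1 cells differentiated with PMA (100 nM) for up to 72 h, then rested 24 h in PMA-free RPMI. Pretreated with test compound (3.2 nM–32 μM) or DMSO vehicle, then stimulated with LPS (10 ng/mL). After 24 h, TNF, IL-6 and IL-1β in supernatant measured by Luminex and expressed as percent of vehicle control; n = 3.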

## CCCn1c(NC(=O)c2cccc(C(N)=O)c2)nc2ccc(CN3CCCCC3)cc21 [HS-276]
IRAK4; Figure 2d
  IRAK4 inhibition in dose–response experiments: minimal IRAK4 inhibition
IRAK4; IRAK4 IC50 over TAK1 IC50
  Ratio: 1000
IRAK4; read-out: IRAK4 IC50
  IC50: 2.5 µM
IRAK4; selectivity
  preference for TAK1 over IRAK4: 1000 fold
NUAK1
  enzymatic activity: < 15%
ULK2
  enzymatic activity: < 15%
[1]
  IC50: 0.138 µM
